From ChEMBL document CHEMBL3997826, “Discovery and characterization of novel indole and 7-azaindole derivatives as inhibitors of β-amyloid-42 aggregation for the treatment of Alzheimer's disease” (Bioorg Med Chem Lett, 2017) come the findings set out here.

Series [1] addresses T1, Amyloid-beta precursor protein (Homo sapiens, UniProt P05067). Put plainly: Inhibition of HFIP-pretreated amyloid beta (1 to 42 residues) (unknown origin) aggregation after 24 hrs by ThT fluorescence assay.
In series [2] the target is T1, Amyloid-beta precursor protein. Put plainly: Inhibition of HFIP-pretreated amyloid beta (1 to 42 residues) (unknown origin) aggregation at 1:10 protein to compound ratio after 24 hrs by ThT fluorescence assay relative to control. As to conditions: concentration not given here. A digest of the protocol: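 A crude Aβ1-42 peptide film at 33 µM was mixed with compound at 330 µM, a 1:10 molar ratio, and aggregation was read by thioflavin-T fluorescence. Values are percent of the DMSO-only Aβ1-42 aggregation control, as the mean ± SD of two independent experiments.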

A short description of series [3]: Permeability from apical to basolateral side in human Caco2 cells. The format is ADME, cell-based. As to conditions: Caco-2, read-out: permeability. A digest of the protocol:
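Apical-to-basolateral permeability was reported in cm/s. The efflux ratio was used to judge P-gp substrate status.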
A general note: Caco-2 monolayers are a common model of the intestinal barrier.

A short description of series [4]: Metabolic stability in human liver microsomes assessed as parent compound remaining after 1 hr. Type of series: ADME, microsome. As to conditions: read-out: Stability. In short, it runs like this:
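Compounds were incubated with human or mouse liver microsomes for 1 h at 37 °C. The read-out was the percentage of parent compound remaining.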

Series [5] in a line: Half life in human liver microsomes. Type of series: ADME, microsome. Background: Liver microsomes are vesicles of endoplasmic reticulum, rich in cytochrome P450 enzymes.
The next series concerns Liver. Nature of the series: Drug metabolism in human liver microsomes assessed as oxidation of indole-3 position. Type of series: ADME, microsome.

As a reminder, the IC50 is the concentration at which inhibition is half-maximal. By inhibition is commonly meant the percentage by which the read-out fell short of the control. A word on the half-life: it is the time needed for the level to fall by half in the phase considered. A lower half-life goes with fast loss.

T1 sequence (P05067 whole entry, the tested form may be a part): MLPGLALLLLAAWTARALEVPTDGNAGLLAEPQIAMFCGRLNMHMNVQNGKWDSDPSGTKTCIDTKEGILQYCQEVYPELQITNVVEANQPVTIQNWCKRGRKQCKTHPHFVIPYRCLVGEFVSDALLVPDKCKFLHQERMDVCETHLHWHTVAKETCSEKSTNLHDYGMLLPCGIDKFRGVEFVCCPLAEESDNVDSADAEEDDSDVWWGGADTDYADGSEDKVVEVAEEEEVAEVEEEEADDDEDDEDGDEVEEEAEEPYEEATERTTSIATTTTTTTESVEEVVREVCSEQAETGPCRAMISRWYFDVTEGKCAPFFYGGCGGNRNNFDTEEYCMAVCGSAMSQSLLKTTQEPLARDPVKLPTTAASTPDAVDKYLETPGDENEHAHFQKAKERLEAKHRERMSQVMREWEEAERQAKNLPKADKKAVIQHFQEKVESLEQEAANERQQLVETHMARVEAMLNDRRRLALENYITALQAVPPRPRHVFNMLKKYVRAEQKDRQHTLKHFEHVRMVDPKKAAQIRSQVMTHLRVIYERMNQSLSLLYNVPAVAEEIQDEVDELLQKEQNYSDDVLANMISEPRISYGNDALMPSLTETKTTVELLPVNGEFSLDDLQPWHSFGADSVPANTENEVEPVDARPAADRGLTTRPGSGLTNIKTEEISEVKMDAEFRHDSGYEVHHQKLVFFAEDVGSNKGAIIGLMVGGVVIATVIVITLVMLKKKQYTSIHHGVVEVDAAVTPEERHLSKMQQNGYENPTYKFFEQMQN

For `c1cc2c(C3CCNCC3)c[nH]c2cc1Nc1ccc2[nH]cc(C3CCNCC3)c2c1`, the IC50 in series [1] is 26.6 µM. For the same molecule, in series [2], the inhibition was above 90%.
Consider `CN1CCC(c2c[nH]c3ccc(Nc4ccc5c(C6CCNCC6)c[nH]c5n4)cc23)CC1`, for which the inhibition in series [2] is above 90%. The Papp A→B in series [3] came out at 0.02 ×10⁻⁶ cm/s. In series [4], the remaining at 1 h was 95%.
For the molecule `c1ccc(Nc2ccc3cc[nH]c3n2)nc1`, the inhibition in series [2] is 71%.
As to `CN1CCC(c2c[nH]c3cc(Nc4ccc(F)c(F)c4)ccc23)CC1`, in series [1], the IC50 was found to be 48 µM. In addition, the inhibition in series [2] lay within 81 to 93%.
Consider `N#Cc1c[nH]c2nc(Nc3ccc4c(C5CCNCC5)c[nH]c4c3)ccc12`, for which, in series [1], the 50% inhibitory concentration (IC50) is 17.8 µM. In series [2], the inhibition was above 90%.
Consider `c1cc2cc(Nc3ccc4cc[nH]c4c3)ccc2[nH]1`, for which the inhibition in series [2] turned out to be 94%.
On the same count and under the same terms, with `CN1CCC(c2c[nH]c3cc(Nc4ccc5c(C6CCN(C)CC6)c[nH]c5c4)ccc23)CC1` the figure was above 90%; with `c1cc2cc(Nc3ccc4cc[nH]c4n3)ccc2[nH]1`, 97%; with `c1cc2ccc(Nc3ccc4cc[nH]c4n3)nc2[nH]1`, 75%.
Turning to `c1cc2cc(Nc3ccc4cc[nH]c4n3)cnc2[nH]1`, in series [2], the inhibition is 86%.
With `FC(F)(F)c1ccc(Nc2ccc3c(C4CCNCC4)c[nH]c3c2)cn1`, the IC50 in series [1] turned out to be 24 µM. Also, the inhibition in series [2] was 81 to 93%.
In the case of `c1cc2ccc(Nc3ccc4cc[nH]c4c3)cc2[nH]1`, the inhibition in series [2] is 96%.
`c1cc2ncc(Nc3ccc4cc[nH]c4n3)cc2[nH]1`: the half-inhibitory concentration (IC50) in series [1] stood at 23.8 µM. Besides, the half-life in series [5] worked out at 11 min. Also, the inhibition in series [2] worked out at 98%. In the series on Liver, the Drug metabolism entry was “Metabolite_Detected”.
For `CN1CCC(c2c[nH]c3cc(Nc4ccc5[nH]cc(C6CCN(C)CC6)c5c4)ccc23)CC1`, the IC50 in series [1] stood at 15.3 µM. For the same molecule, the inhibition in series [2] was above 90%.
For the molecule `c1cc2ccc(Nc3ccc4cc[nH]c4n3)cc2[nH]1`, the inhibition in series [2] was determined as 75%.
The same measure, in the same setting: with `c1cc2ccc(NC3CCNCC3)nc2[nH]1` the figure was 48%.
The same measure, in the same setting: for `Fc1cc(F)cc(Nc2cnc3cc[nH]c3c2)c1` the value was 52%.
On to `Fc1ccc(Nc2ccc3c(C4CCNCC4)c[nH]c3n2)cc1F`, for which the 50% inhibitory concentration (IC50) in series [1] was found to be 30 µM. In addition, the inhibition in series [2] lay within 81 to 93%.
`c1cc2c(C3CCNCC3)c[nH]c2cc1Nc1ccc2c(C3CCNCC3)c[nH]c2n1`: the IC50 in series [1] was found to be 25.6 µM. The inhibition in series [2] was above 90%.
For `Fc1ccc(Nc2ccc3c(C4CCNCC4)c[nH]c3c2)cc1F` the same measures were 24 µM and 81 to 93%.
As for `Cn1cc(C2CCNCC2)c2ccc(Nc3ccc(F)c(F)c3)cc21`, in series [1], the half-maximal inhibitory concentration (IC50) worked out at 42 µM. The inhibition in series [2] lay within 81 to 93%.
Turning to `Fc1ccc(Nc2ccc3cc[nH]c3n2)cc1`, the inhibition in series [2] stood at 52%.
As for `c1cc2c(C3CCNCC3)c[nH]c2cc1Nc1ccc2c(C3CCNCC3)c[nH]c2c1`, the inhibition in series [2] is above 90%. Moreover, the Papp A→B in series [3] amounted to 0.01 ×10⁻⁶ cm/s. Moreover, the remaining at 1 h in series [4] stood at 89%.
For `COc1ccc(Nc2ccc3c(C4CCN(C)CC4)c[nH]c3c2)cc1OC`, in series [1], the IC50 was determined as 25 µM. The inhibition in series [2] lay in the range of 81 to 93%.
On to `Fc1cc(F)cc(Nc2ccc3cc[nH]c3n2)c1`, for which, in series [2], the inhibition turned out to be 60%.
